# Bioassay records as filed in PubChem.
# RanGTP-Imp inh: disruptors of Ran-importin-beta complex formation – biochemical, FRET, CFP-Ran, YFP-importin-beta, homogeneous, primary screen. actives 1.1% (n = 300,000). inhibition, % (concentration not given with the values). cell-free CFP-Ran/YFP-importin-beta FRET ratio. AID 2216;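 active = more than half of the replicate wells show a fall in the fluorescence ratio signal beyond about 16%, limit read from the data, passing the limit was not always enough; inconclusive = exactly half of the replicate wells pass the set limit; inactive = fewer than half of replicates pass the limit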;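 also: 0% = DMSO wells and 100% = Ran loaded with GDP instead of GTP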
# Hck Nef HTS: inhibitors of human Hck kinase activated by Nef | Recombinant Hck-YEEI plus Nef, Z-Lyte FRET kinase assay | inhibition, % at 20 µM | actives 0.68% (n = 220,000) | AID 463187;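 active = Hck-Nef kinase inhibition above about 50%, limit read from the data; inactive = inhibition below that limit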;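 also: 0% = DMSO with Hck plus Nef and 100% = Hck alone without Nef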
# Runt-CBFb FRET: inhibitors of human RUNX1 Runt domain binding to CBFb | inhibition, % at 20 µM | Q01196+Q13951 | AID 1496 | actives 0.46% (n = 220,000) | Cerulean-Runt/Venus-CBFb FRET ratio 530/480, 1 h;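 active = inhibition over about 50% at 20 µM in the single-dose screen, limit read from the data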;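 also: 0% = DMSO wells and 100% = excess unlabeled CBFb competitor control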
# Target sequence (Q01196 whole entry, looked up, the tested form may be a part): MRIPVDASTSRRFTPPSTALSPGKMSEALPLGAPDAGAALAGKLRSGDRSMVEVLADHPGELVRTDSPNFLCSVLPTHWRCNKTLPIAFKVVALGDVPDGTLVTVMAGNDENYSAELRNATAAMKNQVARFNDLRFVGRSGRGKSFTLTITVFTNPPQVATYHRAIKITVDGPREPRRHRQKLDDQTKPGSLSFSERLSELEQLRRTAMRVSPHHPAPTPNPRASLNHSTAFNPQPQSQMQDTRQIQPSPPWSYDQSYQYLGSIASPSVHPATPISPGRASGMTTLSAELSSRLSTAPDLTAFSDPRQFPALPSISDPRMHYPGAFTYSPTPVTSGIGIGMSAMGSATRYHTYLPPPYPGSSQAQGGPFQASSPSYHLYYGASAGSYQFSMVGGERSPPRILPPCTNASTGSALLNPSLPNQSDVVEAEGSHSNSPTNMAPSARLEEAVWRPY
# Target sequence (Q13951 whole entry, looked up, the tested form may be a part): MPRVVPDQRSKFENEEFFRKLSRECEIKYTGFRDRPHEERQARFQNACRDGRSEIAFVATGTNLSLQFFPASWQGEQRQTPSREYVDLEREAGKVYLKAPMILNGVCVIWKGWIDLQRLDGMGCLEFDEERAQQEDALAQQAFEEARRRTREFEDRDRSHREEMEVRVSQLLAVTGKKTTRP
#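 Measured by: fluorescence energy transfer, 422 nm excitation, 530/480 nm emission; Assay system: Cerulean-Runt domain; Medium: Tris pH 7.5 buffer with BSA; Measure: loss of energy transfer signal; Controls: 5 µM unlabeled CBFb as full-inhibition high control; Incubation: protein complex preformed 1 h, compound exposure 1 h, room temperature, dark.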
# Runt-SMMHC FRET: Runt domain-CBFb-SMMHC interaction inhibition | Cerulean-Runt/Venus-CBFb-SMMHC FRET ratio 530/480, 1 h | actives 0.74% (n = 220,000) | inhibition, % at 20 µM | Q01196+Q13951 | AID 1434;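 active = mean inhibition across duplicate retests at 20 µM reaching about 50%, limit read from the data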;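 also: 0% = DMSO wells and 100% = wells with excess untagged CBFb-SMMHC; inhibitors lower the FRET ratio by blocking Runt binding to CBFb-SMMHC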
# * hit, by the source's call; ? = inconclusive; · = no result given. Compounds with a hit are over-represented: about 1.8% of the library has one in this group of screens.
SMILES,RanGTP-Imp inh,Hck Nef HTS,Runt-CBFb FRET,Runt-SMMHC FRET
C=CCON1C(=O)C(=O)N(OCC=C)[C@H]2CCCC[C@H]21,2,18,1,2
N=C1/C(=C\c2ccc(-c3cccc(Cl)c3)o2)C(=O)N=C2SC=C(c3ccccc3)N12,2,3,13,-22
O=C(O)c1ccc(N/N=C/C2=Cc3ccccc3OC2)cc1,21*,11,13,35
COc1cc(/C=C(\C#N)C(=O)Nc2cccc3ncccc23)ccc1O,63*,7,84*,92*
Cc1cc(CNC(=O)COc2ccccc2)c2ccccc2n1,1,19,2,-1
CCCCn1c(CNC(C)=O)nc2ccccc21,1,-5,2,-1
COc1ccc(-c2cc(-c3nnc(-c4ccncc4)o3)c3ccccc3n2)cc1,3,5,34,70*
COCCn1c(=N)c(C(=O)NCCc2ccccc2)cc2c(=O)n3cccc(C)c3nc21,192*,104*,·,·
CC(=O)N(CN1C(=O)c2ccccc2C1=O)c1ccccc1,0,4,1,4
COCCn1c(N)c(Sc2ccc(Cl)cc2)c(=O)[nH]c1=O,5,·,·,·
CCc1c(C)c(C#N)c2nc3ccccc3n2c1NCCN(C)C,?,14,16,26
CSc1ccccc1NC(=O)CN(C)C(=O)Cc1c(F)cccc1Cl,5,·,·,·
Cc1ccc(-n2cnc3cc(NCc4cccs4)ccc32)cc1,19*,-1,5,12
N#CC1=C(N)SC(N)=C(C#N)C1Cc1ccccc1,62*,1,22,49
CCCCn1c(=O)nc2n(-c3ccccc3)c3ccccc3cc-2c1=O,142*,17,10,60*
CN1CCc2c(sc(NC(=O)Cc3ccc(F)cc3)c2C(N)=O)C1,131*,·,·,·
Nc1[nH]c(=O)nc(Nc2ccccc2)c1N=O,38*,·,·,·
CCN1CCc2c(sc(NC(=S)NC(=O)c3ccco3)c2C(N)=O)C1,163*,-42,12,58*
O=C(Nc1ccc(-c2nc3ccccc3[nH]2)cc1)c1ccc2c(c1)OCO2,6,1,-6,-6
Cc1ccc(Cn2c(=O)sc3ccccc3c2=O)cc1,-1,2,-2,-1
O=[N+]([O-])c1cc(S(=O)(=O)N2CCOCC2)ccc1N1CCCC1,-1,17,4,-3
Cc1cc(C)nc(CCNC(=O)c2cc(COc3ccccc3)on2)n1,5,·,·,·
O=C(CSC1=NS(=O)(=O)c2cc(Cl)ccc2N1)Nc1cccc(F)c1,0,·,·,·
CCN(c1ccccc1)S(=O)(=O)c1nnc(NC(=O)c2ccccc2OC)s1,19*,·,·,·
COc1ccc2c(C)c(C)c(=O)oc2c1OC,-1,18,-1,0
SMILES,RanGTP-Imp inh,Hck Nef HTS,Runt-CBFb FRET,Runt-SMMHC FRET
CCN(CC)c1ccc2cc(S(=O)(=O)c3ccc(Cl)cc3)c(=O)oc2c1,128*,6,6,81*
CC(C)n1cc(CN2CCCC(CNS(=O)(=O)c3cccc4cccnc34)C2)cn1 (configuration not stated),5,·,·,·
O=C1C(=O)N(CCN2CCOCC2)C(c2ccccn2)/C1=C(/O)c1ccc(F)cc1 (configuration not stated),19*,0,5,4
Cc1ccc(S(=O)(=O)N2CCC(NC(=O)OC(C)C)CC2)cc1,3,20,-1,1
CCN1C(=NCCc2cccs2)N[C@@H](c2cccs2)C(C(=O)OC)=C1C,31*,·,·,·
CCN1C(=O)c2cccc3c(S(=O)(=O)Nc4c(C)n(C)n(-c5ccccc5)c4=O)ccc1c23,4,8,-1,-1
C=CCOC(=O)C1=C(C)NC(SCC(=O)N(CC)CC)=C(C#N)C1c1ccccc1 (configuration not stated),?,6,-6,2
Cc1cccn2c(=O)c3cc(C(=O)NC4CCCC4)c(=N)n(C4CCCC4)c3nc12,180*,66*,18,63*
CCOC(=O)c1cc2c(=O)n3ccccc3nc2n(C(C)C)c1=NC(=O)c1ccncc1,85*,11,92*,170*
CC(OC(=O)c1nc(Cl)ccc1Cl)C(=O)Nc1ccccc1F (configuration not stated),0,·,·,·
COc1ccc(N(CC(=O)NCc2ccco2)C(=O)CCC(=O)Nc2nccs2)cc1,-1,·,·,·
O=C(Oc1c(CN2CCOCC2)cc(Cl)c2cccnc12)c1ccccc1F,33*,1,-1,4
Cc1cc(C)cc(NC(=O)/C(C#N)=C/c2cn(CC(=O)NCc3ccco3)c3ccccc23)c1,82*,17,-43,-58
O=C(NC1=NCCS1)c1cccc2ccccc12,4,19,-3,-4
Cc1ccc(NC(=O)CSc2nnc(C3CC3)n2CC2CCCO2)c(C)c1 (configuration not stated),0,·,·,·
CCN(CCO)c1cc(Cl)nc(SC)n1,69*,0,-1,-5
CCC(=O)Nc1nc(NCc2ccccc2OC)n(-c2ccccc2)n1,3,·,·,·
CN(C)c1ccc(/C=C(\NC(=O)c2ccccc2)C(=O)NCc2cccnc2)cc1,8,·,·,·
CCS(=O)(=O)N1Cc2ccccc2CC1C(=O)Nc1ccc(OC)c(OC)c1 (configuration not stated),-2,·,·,·
Cc1ccccc1NC(=O)c1cn2c(nc3ccccc32)c(C#N)c1C,10,23,-56,81*
CCc1c(C)c(C#N)c2nc3ccccc3n2c1NC,0,·,·,·
COCc1cc(=O)n2c([nH]c3ccccc32)c1C#N,0,67*,44,59*
CC(C)N1CCc2c(sc(NC(=O)CN3C(=O)c4ccccc4C3=O)c2C(N)=O)C1,142*,12,98*,129*
O=C(Nc1cccc(Cl)c1)c1cc(N=Nc2ccc([N+](=O)[O-])cc2Cl)ccc1O,-1,83*,-4,-14
COc1ccc(OCCOC(=O)CNS(=O)(=O)c2ccc(SC)c([N+](=O)[O-])c2)cc1,0,·,·,·
CCOC(=O)C1(Cc2cccc(OC)c2)CCN(Cc2cnc(SC)nc2)CC1,68*,17,4,7
Cc1cccc2cc(C#N)c(N3CCC(O)CC3)nc12,29*,15,36,71*
N#Cc1c(-c2ccccc2)nc(SCC(=O)N2c3ccccc3Sc3ccccc32)[nH]c1=O,-1,82*,-6,-10
COc1ccc(N(CC(=O)NCCC2=CCCCC2)S(=O)(=O)c2ccc(C)cc2)cc1OC,-2,13,-2,0
